# Sampled rows, rich in hits. Any-hit rate of the full collection: about 1.8%.
# NR2E3 ag-1: agonists of human nuclear receptor NR2E3; GST-NR2E3/biotin-RetCOR TR-FRET, 1536-well; inhibition of corepressor binding, % at 4.78 µM; actives 0.12% (n = 320,000); AID 2300;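 active = percent inhibition above the cutoff of mean plus 3 SD of all tested compounds, set per screening campaign, cut at about 20% in these data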;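 note: 0% = DMSO wells and 100% = biotin wells as full block of FRET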
# Target sequence (Q9Y5X4 whole entry, looked up): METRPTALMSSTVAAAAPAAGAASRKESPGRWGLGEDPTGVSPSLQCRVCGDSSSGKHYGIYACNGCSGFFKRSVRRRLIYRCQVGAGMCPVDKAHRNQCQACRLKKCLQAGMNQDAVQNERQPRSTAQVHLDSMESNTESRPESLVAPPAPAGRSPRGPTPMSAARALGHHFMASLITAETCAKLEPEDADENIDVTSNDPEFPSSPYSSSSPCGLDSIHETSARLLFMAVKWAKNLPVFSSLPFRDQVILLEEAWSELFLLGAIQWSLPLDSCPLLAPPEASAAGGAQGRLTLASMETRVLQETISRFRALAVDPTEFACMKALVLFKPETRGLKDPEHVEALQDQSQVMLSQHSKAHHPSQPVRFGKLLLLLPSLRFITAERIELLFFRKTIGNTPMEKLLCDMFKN
#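 System: GST-tagged NR2E3 plus biotinylated RetCOR corepressor; Buffer or medium: pH 7.5 Tris-based buffer; Probe or stimulus: RetCOR corepressor, biotinylated, 7 nM; Doses: compound at 4.8 µM, single dose; Schedule: 5 h incubation at 4 °C; Technique: time-resolved FRET; Evaluation: percent inhibition of TR-FRET ratio; Replication: one well per compound, singlicate testing.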
# NR2E3 ag-2: human photoreceptor-specific nuclear receptor agonism. Q9Y5X4. CHO-S Gal4-NCOR/VP16-NR2E3 two-hybrid, luciferase. inhibition of corepressor binding, % at 3.98 µM. actives 0.35% (n = 360,000);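 active = inhibition above the mean of all tested compounds plus 3 SD, cut at about 70% in these data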;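 note: 0% = DMSO with NR2E3 transfected cells and 100% = cells lacking NR2E3 construct; higher means lower luciferase signal from less NR2E3 corepressor binding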
# PG9 binder: PG9 antibody binding by small molecule; TR-FRET gp120-PG9 antibody binding; inhibition, % at 6.7 µM; actives 0.43% (n = 360,000); AID 624416; in the data active = inhibition above about 8.5%
# NR1D1 modulator: modulators of human Rev-erb alpha DNA binding | activity, % at 10 µM | actives 0.79% (n = 370,000) | P20393 | Rev-erbα–FITC-DNA binding, fluorescence polarization, 90 min;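 active = activity above about 14%, limit read from the data; passing the limit was not always enough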;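 note: 0% = DMSO wells with 35 nM protein and 100% = DMSO wells with 750 nM protein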
# GalR3 antag: human GalR3 antagonism | O60755 | HEK293 GalR3-CNG cAMP membrane potential fluorescence; galR3 body fused to GalR1 C-terminus | inhibition, % at 3 µM | actives 0.44% (n = 360,000) | AID 651719;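 active = inhibition above the screen-wide average plus 3 SD, cut at about 13% in these data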;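 note: forskolin and galanin both at EC90 stimulate the cells; cAMP rise reported by CNG channel membrane potential dye signal; 0% = forskolin plus galanin with DMSO and 100% = forskolin alone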
# Target sequence (O60755 1-299 limits assumed): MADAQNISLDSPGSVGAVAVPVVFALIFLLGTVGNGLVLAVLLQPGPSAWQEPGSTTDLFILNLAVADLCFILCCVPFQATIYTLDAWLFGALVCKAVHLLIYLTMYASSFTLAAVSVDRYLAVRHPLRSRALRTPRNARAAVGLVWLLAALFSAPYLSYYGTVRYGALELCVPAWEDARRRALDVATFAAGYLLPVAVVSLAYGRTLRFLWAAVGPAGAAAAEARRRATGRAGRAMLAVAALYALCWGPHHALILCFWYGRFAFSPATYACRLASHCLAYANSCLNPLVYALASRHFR
# NR2E3 ag conf: NR2E3 agonism confirmed in two-hybrid assay. shares compounds with NR2E3 ag-2. inhibition, % at 3.98 µM. actives 51% (n = 2,300). CHO-S mammalian two-hybrid NR2E3-NCOR, luciferase luminescence;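 active = average inhibition above a cutoff equal to the mean inhibition of all tested compounds plus one SD, cut at about 70% in these data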;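 note: 0% = DMSO in NR2E3 cells and 100% = DMSO in cells lacking NR2E3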
# VP16 counter: reduces GAL4-VP16 reporter signal in NR2E3 counterscreen; shares compounds with NR2E3 ag-2; CHO-S GAL4-VP16 luciferase reporter, luminescence; inhibition, % at 3.98 µM; actives 29% (n = 2,300); AID 624379;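 active = mean inhibition above a cutoff equal to the average over all tested compounds plus one standard deviation, cut at about 70% in these data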;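 note: luciferase from a UAS reporter driven by GAL4-VP16 transactivation; 0% = DMSO with VP16-transfected cells and 100% = DMSO with cells lacking VP16; higher means less reporter light so more repression of VP16 activity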
# Starred values were filed as active, the others as inactive; nt = no result shown.
SMILES,NR2E3 ag-1,NR2E3 ag-2,PG9 binder,NR1D1 modulator,GalR3 antag,NR2E3 ag conf,VP16 counter
COC(=O)[C@@H](Cc1ccc(O)cc1)NC(=O)[C@H]1O[C@@H](n2cnc3c(=O)[nH]c(N)nc32)[C@H](O)[C@@H]1O,nt,nt,-0.4,1.4,-4.5,nt,nt
CCc1nnc(NC(=O)Cc2ccc(OC)cc2)s1,0.5,-6.6,-0.5,-2.9,0.1,nt,nt
CC(=O)Nc1ccc(S(=O)(=O)NCCSCc2c(Cl)cccc2Cl)cc1,1.1,61.7,1.1,-3.9,-4.8,71.2*,57.6
CC1Cc2ccccc2N1C(=S)NC(=O)c1cccc(Br)c1 (centres undefined),-2.3,25.9,-1.2,-2.1,3.1,nt,nt
Fc1ccc2[nH]c3c(N4CCN(c5ccccc5)CC4)ncnc3c2c1,0.6,80.3*,1.8,-0.6,-8.1,96.3*,79.6*
Cc1sc2ncnc(N3CCN(S(=O)(=O)c4ccc(F)cc4)CC3)c2c1C,2.0,78.0*,-1.0,3.8,-7.1,79.9*,74.2*
Cc1ccccc1CN1CCCCC(NC(=O)C2CCCCC2)C1=O (centres undefined),nt,nt,nt,-6.2,nt,nt,nt
O=C(Cc1ccc(-c2ccccc2)cc1)NNC(=S)NCc1ccco1,0.7,53.9,-0.7,1.8,-0.8,88.6*,59.0
COc1ccc(N=C(NN)c2ccc3ccccc3n2)cc1,0.4,69.3,-1.9,-0.7,-8.8,-80.8,-95.2
O=C(CCCN1C(=O)/C(=C/c2ccccc2Cl)SC1=S)NNC(=O)c1ccncc1,4.2,56.0,-0.3,2.7,-4.5,-44.8,54.1
CCC1=C(CC2NCCc3ccccc32)CC2c3cc(OC)c(OC)cc3CCN2C1 (centres undefined),nt,97.3*,1.0,-2.4,-6.1,90.5*,87.2*
COc1ccc(C2Nc3ccc4ccccc4c3-c3c2c(=O)oc2ccccc32)cc1 (centres undefined),2.3,-2.5,1.5,-5.6,-6.1,nt,nt
C/C(=N\NC(=S)NCc1ccccc1)c1ccc2ccccc2c1,1.9,58.2,-1.3,3.8,2.3,-28.4,-56.5
CN(c1ccccc1)S(=O)(=O)c1ccc(Cl)c(C(=O)Nc2ccncc2)c1,-1.6,76.4*,-1.4,-1.9,-4.2,69.2,56.4
Cc1ccc(C2=NS(=O)(=O)N(C)C(C(=O)Nc3ccc4c(c3)OCO4)=C2)cc1,3.5,48.8,-1.6,4.3,0.3,33.4,41.7
COc1cccc2sc(N3CCN(C(=O)c4ccc([N+](=O)[O-])o4)CC3)nc12,0.9,62.8,nt,nt,nt,41.8,33.6
CCOc1ccccc1C(=O)N1CCC(Oc2cccnc2)CC1,nt,nt,nt,-1.1,nt,nt,nt
Cc1ccccc1NC(=S)NCCC(c1ccccc1)c1ccccc1,0.4,50.3,-0.1,1.8,-1.9,10.8,9.8
O=C(NCCCc1ccccc1)[C@H](CO)NC1(C(=O)NCCc2c[nH]c3ccccc23)CCCCC1,nt,nt,nt,-7.7,nt,nt,nt
CC(C)(C)C(=O)NC(=S)NNC(=O)c1ccncc1,0.9,-38.4,-1.5,-1.4,-5.0,nt,nt
O=C(NCc1ccccc1Cl)c1cccc2c1C(=O)c1ccc(-c3ccc(OC(F)(F)F)cc3)cc1S2(=O)=O,nt,15.4,nt,nt,nt,nt,nt
CN(c1ccccc1)S(=O)(=O)c1cccc(NC(=O)CSc2nncs2)c1,2.6,69.9,1.8,-3.0,0.1,65.7,76.0*
CCn1c(=O)c(C(=O)Nc2nc3ccccc3[nH]2)c(O)c2ccccc21,2.1,56.7,-0.3,-8.3,-2.2,13.6,44.2
O=C(COc1ccccc1O)Nc1ccccc1Cl,-0.8,-50.4,0.2,-3.3,-6.0,nt,nt
O=C(c1cc(COc2cccc3cccnc23)on1)N1CCC[C@H]1CO,nt,-15.7,-1.5,-7.0,-4.7,nt,nt
SMILES,NR2E3 ag-1,NR2E3 ag-2,PG9 binder,NR1D1 modulator,GalR3 antag,NR2E3 ag conf,VP16 counter
Nc1cc(=O)[nH]c(SCc2cccc3ccccc23)n1,0.2,-35.1,2.2,-5.5,-3.9,nt,nt
Nc1ccc(N2CCCCC2)c(S(=O)(=O)Nc2ccccc2Cl)c1,3.0,-10.6,0.9,8.2,-9.2,nt,nt
C[C@H]1COc2cccc(N3CCSCC3)c2S(=O)(=O)N1C,nt,nt,nt,-1.4,nt,nt,nt
O=[N+]([O-])c1ccc(NS(=O)(=O)c2ccc(Cl)c(Cl)c2)cc1,nt,101.4*,0.1,-2.8,-5.3,99.3*,91.3*
OC1(c2cccc(C(F)(F)F)c2)CCN(c2ncnc3c2[nH]c2ccc(F)cc23)CC1,nt,70.9*,0.1,0.8,-4.3,91.5*,70.5
N#Cc1c(-c2ccc(F)cc2)cc(-c2ccccc2)nc1SCC(=O)NCC(=O)O,1.8,-26.5,-0.1,4.6,-5.5,nt,nt
Nc1ccc(S(=O)(=O)NNC(=O)C(=O)NNc2ccccc2)cc1,7.2,61.0,-1.0,-4.6,-1.7,50.5,29.9
CC(=NNC(=S)N1CCCC1)c1ccccn1,nt,86.5*,-0.5,5.5,-5.9,-2.5,8.3
O=C(COc1ccccc1O)NNc1ccccc1,-0.1,60.6,-2.4,-0.8,-0.4,46.7,11.0
CN(Cc1cccc(Cl)c1Cl)C(=O)c1cccc(S(=O)(=O)N2CCN(Cc3ccccc3)CC2)c1,-0.8,56.4,-0.6,-2.8,0.3,85.7*,58.8
O=C(NC1CCCc2c1cnn2-c1ccc(F)cc1F)c1cccs1 (centres undefined),nt,nt,nt,-3.2,nt,nt,nt
Nc1ccc(Oc2ccccc2-c2ccccc2)cc1,-1.6,47.8,-1.7,4.6,-1.6,31.5,37.0
C=C1C(=O)C=C[C@]2(C)C[C@@H]3OC(=O)[C@](C)(O)[C@H]3C[C@@H]12,2.9,63.2,1.2,-1.4,1.6,36.2,5.9
Cc1ccccc1C(=O)N1CCN(c2ccc(NC(=O)c3ccc4c(c3)OCO4)cc2)CC1,-1.3,75.3*,-1.1,-0.2,-6.9,91.1*,60.5
O=[N+]([O-])c1cc(CN2CCN(c3ccccc3)CC2)c(O)c2ncccc12,-1.1,83.3*,-6.3,4.8,-5.5,74.1*,20.0
COc1ccc2c(c1)c1nc3ccccc3nc1n2Cc1ccc(OC(C)C)c(OC)c1,-4.4,-12.3,-0.3,3.3,3.8,nt,nt
c1ccc(Nc2nc(N3CCCC3)nc(N3CCOCC3)n2)cc1,-0.6,43.5,-0.6,-1.1,-1.4,nt,nt
S=c1nc2ccccc2c2nc(-c3ccccc3)[nH]n12,1.1,83.0*,3.8,-7.8,-3.1,-55.9,-63.1
Cc1ccccc1CN1CCCCC(NC(=O)c2c(F)cccc2F)C1=O (centres undefined),nt,nt,nt,3.0,nt,nt,nt
Nc1cc(S(=O)(=O)Nc2ccccc2Cl)ccc1N1CCCCC1,nt,70.1*,0.4,2.1,-8.0,83.5*,60.9

# Screening results (PubChem BioAssay)
